# Source: ChEMBL document CHEMBL3352373, “Design and synthesis of 21-alkynylaryl pregnenolone derivatives and evaluation of their anticancer activity” (Bioorg Med Chem, 2014)
# Activity calls are given as the source filed them. No cut-off for these calls is given here.
# How the values were obtained:
# LNCaP [1] = assay: Cytotoxic activity against human LNCAP cells after 24 hrs by MTT assay; type: functional, cell-based
# In short: (§1)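 MTT assay; log-phase cells seeded at 10^4 cells/well in DMEM, allowed to attach for 24 h at 37 °C, 5% CO2. Compounds dissolved in DMSO/water (1:1) and tested at 0.1–100 µM (1:2 serial dilutions), four replicates per condition. MTT at 0.5 mg/ml final added 4 h before end; dissolved in 0.1 N HCl/isopropanol, A545 read. Untreated cells as 100% growth, blank subtracted; IC50 as mean ± SD of 3–4 independent experiments.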
# A549 [2] = assay: Cytotoxic activity against human A549 cells after 24 hrs by MTT assay; type: functional, cell-based; settings: A549, 24 h; in short: as §1
# MCF7 [3] = assay: Cytotoxic activity against human MCF7 cells after 24 hrs by MTT assay; type: functional, cell-based; settings: MCF7, 24 h; in short: as §1
# HeLa [4] = assay: Cytotoxic activity against human HeLa cells after 24 hrs by MTT assay; type: functional, cell-based; in short: as §1
# A-431 [5] = assay: Cytotoxic activity against human A431 cells after 24 hrs by MTT assay; type: functional, cell-based; settings: A-431, 24 h; in short: as §1
# HepG2 [6] = assay: Cytotoxic activity against human HepG2 cells after 24 hrs by MTT assay; type: functional, cell-based; settings: HepG2, 24 h; in short: as §1
# HT-29 [7] = assay: Cytotoxic activity against human HT-29 cells after 24 hrs by MTT assay; type: functional, cell-based; settings: HT-29, 24 h; in short: as §1
# LNCaP [8] = assay: Cytotoxic activity against human LNCAP cells after 48 hrs by MTT assay; type: functional, cell-based; in short: as §1
# A549 [9] = assay: Cytotoxic activity against human A549 cells after 48 hrs by MTT assay; type: functional, cell-based; settings: A549, 48 h; in short: as §1
# MCF7 [10] = assay: Cytotoxic activity against human MCF7 cells after 48 hrs by MTT assay; type: functional, cell-based; settings: MCF7, 48 h; in short: as §1
# HeLa [11] = assay: Cytotoxic activity against human HeLa cells after 48 hrs by MTT assay; type: functional, cell-based; in short: as §1
# A-431 [12] = assay: Cytotoxic activity against human A431 cells after 48 hrs by MTT assay; type: functional, cell-based; settings: A-431, 48 h; in short: as §1
# HepG2 [13] = assay: Cytotoxic activity against human HepG2 cells after 48 hrs by MTT assay; type: functional, cell-based; settings: HepG2, 48 h; in short: as §1
# HT-29 [14] = assay: Cytotoxic activity against human HT-29 cells after 48 hrs by MTT assay; type: functional, cell-based; settings: HT-29, 48 h; in short: as §1
# HeLa [15] = assay: Cytotoxic activity against human HeLa cells assessed as cell viability at 10 uM after 24 hrs by trypan blue exclusion method; type: functional; settings: read-out: Activity
# In short: (§2)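 Trypan blue exclusion after 24 h compound exposure. Medium collected, attached cells trypsinized and pooled with it, then centrifuged at 1200 rpm for 5 min. Pellet resuspended in PBS with 0.2% trypan blue. 200–300 cells counted per experiment in three separate experiments. Viability is the percentage of viable cells over total cells, taken as the mean.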
# LNCaP [16] = assay: Cytotoxic activity against human LNCAP cells assessed as cell viability at 10 uM after 24 hrs by trypan blue exclusion method; type: functional; settings: read-out: Activity; in short: as §2
# A-431 [17] = assay: Cytotoxic activity against human A431 cells assessed as cell viability at 5 uM after 24 hrs by trypan blue exclusion method; type: functional; settings: A-431, 24 h, read-out: Activity; in short: as §2
# MCF7 [18] = assay: Cytotoxic activity against human MCF7 cells assessed as cell viability at 10 uM after 24 hrs by trypan blue exclusion method; type: functional; settings: MCF7, 24 h, read-out: Activity; in short: as §2
# [19] = Inhibition of PI3K/Akt signalling pathway in human MCF7 cells at cytotoxic IC50 after 24 hrs by immunoblot; type: cell-based
# In short: (§3)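 Cells dosed at their cytotoxic IC50 and lysed 24 h later (A431 also sampled over time) in ice-cold HEPES pH 7.5 buffer with phosphatase/protease inhibitors and 0.5% Triton X-100. 50 µg protein per lane on 10% SDS–PAGE, transferred to nitrocellulose, blocked in 5% milk/TBS-T. Probed overnight at 4 °C with anti-pAkt (Ser473; 1:1000) and β-actin loading control; HRP secondary, ECL detection. Untreated cells as control.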
# [20] = Inhibition of PI3K/Akt signalling pathway in human A431 cells at cytotoxic IC50 after 24 hrs by immunoblot; type: cell-based; settings: A-431; in short: as §3
# [21] = Inhibition of PI3K/Akt signalling pathway in human A431 cells at cytotoxic IC50 after 2 to 24 hrs by immunoblot; type: cell-based; settings: A-431, TDE = time-dependent effect; in short: as §3
# [22] = Inhibition of PI3K/Akt signalling pathway in human LNCAP cells at cytotoxic IC50 after 24 hrs by immunoblot; type: cell-based; in short: as §3
# [23] = Inhibition of PI3K/Akt signalling pathway in human HeLa cells at cytotoxic IC50 after 24 hrs by immunoblot; type: cell-based; in short: as §3
SMILES,IC50 (LNCaP [1]) [µM],IC50 (A549 [2]) [µM],IC50 (MCF7 [3]) [µM],IC50 (HeLa [4]) [µM],IC50 (A-431 [5]) [µM],IC50 (HepG2 [6]) [µM],IC50 (HT-29 [7]) [µM],IC50 (LNCaP [8]) [µM],IC50 (A549 [9]) [µM],IC50 (MCF7 [10]) [µM],IC50 (HeLa [11]) [µM],IC50 (A-431 [12]) [µM],IC50 (HepG2 [13]) [µM],IC50 (HT-29 [14]) [µM],viability at 10 µM (HeLa [15]) [%],viability at 10 µM (LNCaP [16]) [%],viability at 5 µM (A-431 [17]) [%],viability at 10 µM (MCF7 [18]) [%],inhibition [20],further results
C#Cc1cccc(C#CC(=O)[C@H]2CC[C@H]3[C@@H]4CC=C5C[C@@H](O)CC[C@]5(C)[C@H]4CC[C@]23C)c1,19.1,> 50,11.2,> 50,4.85,42.6,> 50,16.9,20.2,5.15,> 50,1.52,17.9,> 50,93.2,90.3,0,0,Active,inhibition [19]: Active
C[C@]12CC[C@H](O)CC1=CC[C@@H]1[C@@H]2CC[C@]2(C)C(=O)CC[C@@H]12 [PRASTERONE],> 50,47.8,> 50,> 50,> 50,> 50,> 50,> 50,47.8,> 50,> 50,> 50,> 50,> 50,–,–,–,–,–,–
C[C@]12CC[C@H]3[C@@H](CC=C4C[C@@H](O)CC[C@@]43C)[C@@H]1CC[C@@H]2C(=O)C#Cc1cccc(C(F)(F)F)c1,26.2,29.3,31.4,25.1,2.28,45.7,> 50,17.4,20.7,18.6,8.34,0.54,16.4,26.4,92.5,92.1,0,94.2,Active,inhibition [21]: tde
C[C@]12CC[C@H]3[C@@H](CC=C4C[C@@H](O)CC[C@@]43C)[C@@H]1CC[C@@H]2C(=O)C#Cc1ccc(F)cc1,12.4,> 50,> 50,> 50,7.16,> 50,> 50,10.8,40.6,> 50,43.7,2.18,> 50,44.7,98.4,25.6,28.6,90.4,Active,–
Cc1cc(C#CC(=O)[C@H]2CC[C@H]3[C@@H]4CC=C5C[C@@H](O)CC[C@]5(C)[C@H]4CC[C@]23C)ccc1F,> 50,40.1,17.6,> 50,> 50,> 50,> 50,38.4,28.2,11.3,> 50,> 50,> 50,26.7,–,–,–,–,–,–
Cc1cc(C)c(C#CC(=O)[C@H]2CC[C@H]3[C@@H]4CC=C5C[C@@H](O)CC[C@]5(C)[C@H]4CC[C@]23C)cc1C,> 50,> 50,39,> 50,39.3,> 50,> 50,46.2,> 50,7.78,32.4,12.5,48.6,> 50,–,–,–,–,–,–
C[C@]12CC[C@H]3[C@@H](CC=C4C[C@@H](O)CC[C@@]43C)[C@@H]1CC[C@@H]2C(=O)C#Cc1ccccc1C(F)(F)F,7.9,15.8,13.5,13.8,4.21,38.4,24.6,5.44,6.3,4.42,3.85,1.78,12.6,9.87,70.8,0,0,18.9,Active,inhibition [22]: Active; inhibition [23]: Active; inhibition [19]: Active
COc1ccc(C#CC(=O)[C@H]2CC[C@H]3[C@@H]4CC=C5C[C@@H](O)CC[C@]5(C)[C@H]4CC[C@]23C)cc1,> 50,> 50,> 50,> 50,> 50,> 50,> 50,47.6,> 50,> 50,26.7,> 50,> 50,> 50,–,–,–,–,–,–
C[C@]12CC[C@H]3[C@@H](CC=C4C[C@@H](O)CC[C@@]43C)[C@@H]1CC[C@@H]2C(=O)C#Cc1cccc(F)c1,14.7,> 50,28.4,21.4,> 50,> 50,> 50,9.48,24.9,14.7,6.44,45.3,> 50,28.6,–,–,–,–,–,–
COc1ccc(C#CC(=O)[C@H]2CC[C@H]3[C@@H]4CC=C5C[C@@H](O)CC[C@]5(C)[C@H]4CC[C@]23C)c(C)c1,41.7,44.3,44.1,> 50,44.1,> 50,48.4,30.8,30.5,18.8,23.6,13.7,45.7,22.7,–,–,–,–,–,–
